Screening data: PubChem BioAssay, Broad Institute
miR-122 sensor: miR-122 inhibition in Huh7 cells; Huh7 miR-122 Renilla luciferase sensor, 48 h; neutral wells = 0, positive control = 100; activation (reporter increase), % at 12.5 µM; 0.3% of 340,000 active; AID 602342;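 active = mean replicate activation score at least 90 and every replicate individually at or above 90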;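 note: higher luciferase means less miR-122 activity so hits act as miR-122 inhibitors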
Rtt109 HAT inh: C. albicans Rtt109 histone acetyltransferase inhibition; purified Rtt109/Vps75, ThioGlo CoA-SH fluorescence, 4 h; Q5AAJ8; 0.16% of 330,000 active; inhibition, % at 34.9 µM;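 active = inhibition of at least 50% in every replicate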
MLL AF4-AF9 inh: blocks AF4 peptide binding to human AF9; P42568; AlphaScreen, biotin-AF4 peptide binding to FLAG-AF9; inhibition, % at 10 µM; 0.47% of 350,000 active;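 active = every replicate reaching a set inhibition limit, whatever the replicate mean, cut at about 25% in these data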;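 note: 0% = plate neutral control median and 100% = total signal loss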
S100A4 inh HTS: S100A4-myosin IIA interaction inhibition; P26447; S100A4/TAMRA-MyoIIA peptide fluorescence polarization; inhibition, % at 10.7 µM; 0.14% of 360,000 active; AID 652163;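 active = mean inhibition of at least 70% across replicates, with every replicate also reaching that level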
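Test system: S100A4 monomer protein. Medium: HEPES buffer with Ca2+, pH 7.2. Reagent: fluorescent myosin IIA peptide, 5 nM. Compound dosing: single-point compound testing. Timing: 5 min between mix addition and reading. Benchmarks: DMSO neutral and TFP positive wells.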
ERAP1 HTS inh: ERAP1 (human) enzyme inhibition | recombinant ERAP1, Leu-AMC fluorescence, 60 min | Q9NZ08 | 0.15% of 340,000 active | inhibition, % at 10.7 µM;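 active = mean replicate inhibition of at least 30%, or all replicates individually reaching that 30% level; inactive = mean below 30% and not every replicate reaching it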;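 note: 0% = neutral control wells and 100% = L-leucinethiol positive control wells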
Active calls of the source: *; [ ] = remark or other dose. This is a sample that favours compounds with a hit; in the whole collection about 0.86% have one here.

Screening C/C=C/c1cnc2c(c1)C(=O)N([C@@H](C)CO)C[C@@H](C)[C@@H](CN(C)C(=O)NC1CCCCC1)O2 returned miR-122 sensor 8[16.7 µM], MLL AF4-AF9 inh -4, S100A4 inh HTS 6 and ERAP1 HTS inh -1.
`C[C@@H]1CN([C@H](C)CO)C(=O)CCCn2cc(nn2)CO[C@@H]1CN(C)S(=O)(=O)c1ccc(-c2ccccc2)cc1` gave miR-122 sensor 0[16.7 µM], MLL AF4-AF9 inh 3, S100A4 inh HTS -1 and ERAP1 HTS inh 1.
`Cn1c(=O)c(Nc2ccc(O)cc2)c2c3c(cccc31)C(=O)c1ccccc1-2` gave Rtt109 HAT inh 1, MLL AF4-AF9 inh 29*, S100A4 inh HTS -2 and ERAP1 HTS inh 1.
Screening CC[n+]1c(/C=C/N(C)c2ccccc2)oc2ccc(F)cc21 returned miR-122 sensor 335* and Rtt109 HAT inh 0.
For CCCOc1ccccc1C1CC(=O)NC2=C1C(=O)CCC2 (stereo unspecified) the results were miR-122 sensor 59 and Rtt109 HAT inh -9.
`CN(C)c1nc2c(c(=O)[nH]c(=O)n2C)n1CCOc1ccccc1` gave miR-122 sensor -5, Rtt109 HAT inh -1, MLL AF4-AF9 inh 0, S100A4 inh HTS -3 and ERAP1 HTS inh -1.
For CCCC(=O)Nc1ccc2c(c1)C(=O)N(C)C[C@@H](OC)[C@@H](C)CN(C(C)=O)[C@H](C)CO2 the results were miR-122 sensor -6[16.7 µM], MLL AF4-AF9 inh -1, S100A4 inh HTS -2 and ERAP1 HTS inh 1.
CCCNC(=O)N1[C@@H]2c3ccc(-c4ccccc4OC)c(=O)n3C[C@@H]2[C@@H](CO)[C@@H]1C(=O)NC1CCC1 was read as miR-122 sensor -2[16.7 µM], MLL AF4-AF9 inh 2, S100A4 inh HTS 116* and ERAP1 HTS inh 5.
Screening Cc1noc(C)c1S(=O)(=O)Nc1ccc2c(c1)C(=O)N([C@H](C)CO)C[C@H](C)[C@H](CN(C)Cc1ccc(Oc3ccccc3)cc1)O2 returned miR-122 sensor -6[16.7 µM], MLL AF4-AF9 inh 4, S100A4 inh HTS 5 and ERAP1 HTS inh 0.
Screening CCOc1ccc(OCC)c(S(=O)(=O)N2CCCCC2)c1 returned miR-122 sensor 18 and Rtt109 HAT inh 8.
Screening CN(C)CCCN1c2ccccc2Sc2ccc(C(F)(F)F)cc21 returned miR-122 sensor -6, Rtt109 HAT inh 9, MLL AF4-AF9 inh 21, S100A4 inh HTS 1 and ERAP1 HTS inh 18.
c1ccc(CNCCCNCCCCNCCCNCc2ccccc2)cc1 was read as miR-122 sensor 9, Rtt109 HAT inh 7, MLL AF4-AF9 inh 25*, S100A4 inh HTS -11 and ERAP1 HTS inh 5.
Screening O=C(O)c1ccccc1-c1c2cc(I)c(=O)c(I)c-2oc2c(I)c(O)c(I)cc12 returned miR-122 sensor -4, Rtt109 HAT inh 1, MLL AF4-AF9 inh -2, S100A4 inh HTS active and ERAP1 HTS inh 106*.
`COc1ccc(/C=N/Nc2cc(C)nc3c(C)cccc23)cc1` gave Rtt109 HAT inh 9, MLL AF4-AF9 inh 14, S100A4 inh HTS -4 and ERAP1 HTS inh -1.
For C[C@@H]1CN([C@H](C)CO)C(=O)c2cccc(NC(=O)C3CCOCC3)c2O[C@H]1CN(C)Cc1ccc(C(F)(F)F)cc1 the results were miR-122 sensor 71[16.7 µM], MLL AF4-AF9 inh -3, S100A4 inh HTS 2 and ERAP1 HTS inh 4.
COc1cccc2c(=O)n(CC(=O)Nc3ccccc3)ccc12 was read as miR-122 sensor -1, Rtt109 HAT inh -9, MLL AF4-AF9 inh 48*, S100A4 inh HTS -10 and ERAP1 HTS inh -5.
Screening CN1C(=O)NC(c2ccccc2[N+](=O)[O-])C2=C1CCCC2=O (stereo unspecified) returned Rtt109 HAT inh 5, MLL AF4-AF9 inh -3, S100A4 inh HTS 117* and ERAP1 HTS inh 3.
Screening Cc1ccc(C)c(S(=O)(=O)Nc2ccc3scnc3c2)c1 returned miR-122 sensor 158* and Rtt109 HAT inh 24.
CCNS(=O)(=O)c1cc(Br)ccc1OC was read as miR-122 sensor 248* and Rtt109 HAT inh 1.
Cn1nc(CC(=O)N2CCN(c3ccccc3)CC2)c2ccccc2c1=O was read as miR-122 sensor 344* and Rtt109 HAT inh -1.
Cc1csc(N=Nc2ccc(N(C)C)cc2)[n+]1[O-] was read as MLL AF4-AF9 inh 52*, S100A4 inh HTS -12 and ERAP1 HTS inh 5.
Screening C[C@H]1CN([C@@H](C)CO)C(=O)c2cccc(NC(=O)C3CC3)c2O[C@@H]1CN(C)Cc1ccc2c(c1)OCO2 returned miR-122 sensor 61[16.7 µM], MLL AF4-AF9 inh -1, S100A4 inh HTS 122* and ERAP1 HTS inh -2.
